# Experimental data taken from the array DNA melting data of Ke et al. (doi:10.1101/2024.01.08.574731).
# How the values were obtained:
# [1] = melting temperature; fluorescence melt of hairpins on a sequencing array, two-state fit, raised by 9.35 °C to match UV melts; conditions: sodium 0.088 M
# In short: (§1)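 Folding enthalpy and melting temperature were estimated with bootstrapped two-state fits and combined across four replicates by inverse-variance weighting, with fitted temperatures raised by 9.35 °C to match UV melts. The data were Cy3 fluorescence of library hairpins, with annealed Cy3 and quencher oligos, on a sequenced MiSeq flow cell in 50 mM Na-HEPES pH 8.0, 25 mM NaCl, imaged in 2.5 °C steps up to 60 °C and normalised to pre-quench Cy3 and control constructs.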
# [2] = folding enthalpy; higher = less favourable; fluorescence melt of hairpins on a sequencing array, two-state fit; conditions: sodium 0.088 M
# In short: as §1
Sequence,Tm [1] [°C],folding enthalpy [2] [kcal/mol]
GGGAACACGAAAGTGCCC (((..(((....)))))),45,-19.8
GCTACGCGAAAGCCTTGC ((.(.((....)).).)),29.6,-9.85
GGGGCCGAAAGGCAACCC ((((((....)))..))),57.3,-15
GCGATGCGAAAGCAGGGC ((..(((....)))..)),61.4,-20.4
GTAGTACGAAAGTATTAC (((.(((....))).))),41.5,-31.3
GGGTTCGGAAACGGACCC ((((.((....)).)))),59.6,-46.2
GGTACGGGAAACCGTGTC (..((((....))))..),35.3,-14.1
GACTGTACGAAAGTAGTC (((..(((....)))))),36.9,-28.8
GATCAAAGAGTTGATC ((((((....)))))),37.2,-21.3
GGTTGCCGAAAGGCCACC (((.(((....))).))),52.6,-26.6
GGGAAGCCGAAAGGCCCC (((..(((....)))))),50.6,-16.3
GGATCCGAAAGGAGGTCC ((((((....)))..))),32.9,-14.9
GTCCGACGAAAGTCGAC (((.(((....)))))),44.7,-13.2
GATACCGAAAGGTCAATC ((((((....)))..))),21.7,-8.3
GGGTGGGCGAAAGCCCCC (((..(((....)))))),54.5,-12
CGTTACGGAAACGTTACG (((.(((....))).))),48,-26.9
GCCCCCCCGAAAGGGGGC (((..(((....)))))),65.2,-11.2
GATGAAGGAAACTTCGTC ((.((((....)))).)),42.4,-27
GCTGTCCGAAAGGAAAGC (((.(((....))).))),53.7,-37.8
GATCATGGGGATGATC ((((((....)))))),46.5,-29.2
GGAATACCGAAAGGTTCC (((..(((....)))))),36.4,-16.1
GCCGGAGGAAACTCCGAC (.(((((....))))).),49.9,-13.1
GTGGGTGGAAACGCCTAC ((.((.(....).)).)),41.9,-25.3

Sequence,Tm [1] [°C],folding enthalpy [2] [kcal/mol]
GCTTGCCGAAAGGCTAGC (((.(((....))).))),64.4,-27.8
GGGGCAACGAAAGTTCCC (((..(((....)))))),47.4,-25.5
GCTGGCGAAAGCCTAGC ((((((....))).))),59.3,-19.4
GTATGTGGAAACACACAC ((.((((....)))).)),35.2,-17.1
GTCAACGAAAGTTAGAC ((((((....))).))),41,-23.5
GCTGTGCGAAAGCCCTGC ((.(.((....)).).)),41.9,-15.3
CGTCTTCGGAAACGAACG (((..(((....)))))),29.8,-11.3
GGGACTCGAAAGAGACCC (((.(((....))).))),59.5,-39.2
GTCGGGGGAAACCCCGGC (.(((((....))))).),62.5,-22
GCACGACGAAAGTCTGC (((.(((....)))))),52.4,-20.8
GCCGCTGGAAACAGCAGC ((.((((....)))).)),50.1,-20.1
GATCTAGGAAACTAGACC (.(((((....))))).),29.3,-14.8
GATCCCAGGTGGGATC ((((((....)))))),60.1,-37
GCGCTGCGAAAGCACGC (((.(((....)))))),69.2,-17.6
GTCTGTCGAAAGACGAC (((.(((....)))))),51.5,-28.6
GGTGATGGAAACATTGCC ((..(((....)))..)),38.3,-32.5
GCAAGGCGAAAGCCCGGC ((..(((....)))..)),45.9,-17.4
GATCTGTTCCCAGATC ((((((....)))))),48.6,-33.7
GCCACCGGAAACGGCAGC ((..(((....)))..)),31,-15.6
GCCACTGCGAAAGCAGGC (((..(((....)))))),46,-8.9
GCGACCGAAAGGTTACGC ((((((....)))..))),50,-26.6
GATCCCTGCTGGGATC ((((((....)))))),60.2,-39.5
GTTCCAGGAAACTGGGAC ((.((((....)))).)),49.3,-27.6

Sequence,Tm [1] [°C],folding enthalpy [2] [kcal/mol]
GTCCACGGAAACGCGGAC ((((.((....)).)))),53.8,-45.8
GTACGACGAAAGTCATAC (((.(((....))).))),39.4,-19
GATCTTGGGCAAGATC ((((((....)))))),46.7,-37.4
GTAGGGGAAACCCTAC ((((((....)))))),55.4,-36.7
GAGTCCGGAAACAGACTC (((((.(....).))))),41.6,-31.1
GTAGAACCGAAAGGTTAC (((..(((....)))))),32.5,-13.3
GCAGACCGAAAGGTTTGC (((.(((....))).))),63.4,-41.6
GATCAAATATTGATC ((((((...)))))),40.2,-32.8
GCATTCGGAAACGAATAC (.(((((....))))).),37,-19.8
GCGGACTACCGC ((((....)))),54,-27.9
GTATGCGAAAGCATTAC ((((((....))).))),43.4,-13.8
GTCAGCGAAAGCTAGAC ((((((....))).))),50.7,-22.8
GATCTTCGGAAGATC ((((((...)))))),41.9,-33.3
GAGCTGCGAAAGCATCTC (((.(((....))).))),46.8,-29.4
GATCGGCATACCGATC ((((((....)))))),56.9,-40.5
GATCGAGAGGTCGATC ((((((....)))))),50.1,-19
GCACCTGCGAAAGCATGC (((..(((....)))))),33.6,-9.15
GCCATTGGAAACAACGGC (((.(((....))).))),43,-33.1
TCTCAGAAATGAGA (((((....))))),31.1,-12.2
GTCGGAACGAAAGTTGAC (((..(((....)))))),32.7,-10.8
GCTTGGGGAAACTCGAGC (((.(.(....).).))),36.9,-31.3
GATCGCCTGCGCGATC ((((((....)))))),67.2,-32
GCGTGCTCACGC ((((....)))),58.6,-25
